How the values were obtained:
[1] = test system: HL-60; test: Effect on Ca2+ mobilization in human wild type HL60 cells; format: functional, cell-based
Outline: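 Wild-type, non-transfected HL-60 cells, grown without G418, were run in the same Fluo-4 Ca2+ flux assay. Fluorescence was monitored every 5 s for 240 s at room temperature.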

[2] = test system: HL-60; test: Cytotoxicity against human wild type HL60 cells at 5 to 20 uM after 60 mins by CellTitre-Glo luminescent assay; format: cell-based; conditions: hl-60, 1 h
Outline: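 Wild-type HL-60 cells at 3×10^4 cells/well were exposed to 5, 10 or 20 µM compound for 60 min at 37 °C in 5% CO2. Samples were equilibrated to room temperature for 30 min before the CellTiter-Glo luminescence read. Triplicate samples; the experiment was representative of two.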

[3] = target: fMet-Leu-Phe receptor 1/2 (Homo sapiens) (UniProt P21462+P25090); test: Agonist activity at FPR1/FPR2 in human neutrophils assessed as induction of Ca2+ mobilization relative to fMLF; format: functional
Outline: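 Neutrophils from healthy donors were isolated by dextran sedimentation, Histopaque 1077 gradient and hypotonic red cell lysis. […] Peak response was normalized to 5 nM fMLF as 100%. EC50 comes from 5–6 point curves, mean of three experiments with different donors.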

[4] = target: T1, N-formyl peptide receptor 3 (Homo sapiens, UniProt P25089); test: Agonist activity at FPR3 (unknown origin) transfected in human HL60 cells assessed as induction of Ca2+ mobilization; format: cell-based, HL-60
T1 sequence (P25089 whole entry): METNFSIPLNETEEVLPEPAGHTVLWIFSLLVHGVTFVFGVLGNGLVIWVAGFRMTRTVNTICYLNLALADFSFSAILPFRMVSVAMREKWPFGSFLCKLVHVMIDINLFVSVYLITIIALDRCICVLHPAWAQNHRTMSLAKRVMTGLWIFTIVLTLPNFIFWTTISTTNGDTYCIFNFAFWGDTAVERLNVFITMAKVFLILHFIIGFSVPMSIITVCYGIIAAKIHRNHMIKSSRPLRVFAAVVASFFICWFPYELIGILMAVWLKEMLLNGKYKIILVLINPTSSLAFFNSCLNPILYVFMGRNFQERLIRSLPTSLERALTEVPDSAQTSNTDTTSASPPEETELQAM

[5] = target: T2, fMet-Leu-Phe receptor (Homo sapiens) (UniProt P21462); test: Agonist activity at FPR1 (unknown origin) transfected in human HL60 cells assessed as induction of Ca2+ mobilization relative to fMLF; format: functional, cell-based; conditions: HL-60
T2 sequence (whole entry): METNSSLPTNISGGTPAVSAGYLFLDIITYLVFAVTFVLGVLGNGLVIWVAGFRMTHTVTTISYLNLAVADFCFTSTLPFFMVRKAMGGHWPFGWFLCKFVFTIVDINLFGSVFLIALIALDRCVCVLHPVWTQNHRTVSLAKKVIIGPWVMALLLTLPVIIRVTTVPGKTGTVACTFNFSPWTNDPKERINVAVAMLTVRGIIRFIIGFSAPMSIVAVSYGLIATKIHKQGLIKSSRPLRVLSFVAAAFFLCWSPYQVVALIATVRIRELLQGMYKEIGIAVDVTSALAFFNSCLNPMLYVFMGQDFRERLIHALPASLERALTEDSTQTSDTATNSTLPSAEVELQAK
Outline: (§1)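 Same Fluo-4 Ca2+ flux in transfected HL-60 cells. The peak fluorescence change over baseline was normalized to 5 nM fMLF for FPR1 cells and to 5 nM WKYMVm for FPR2 and FPR3 cells, each taken as 100%. Efficacy was read from 5–6 point dose-response curves.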

[6] = target: T3, N-formyl peptide receptor 2 (Homo sapiens) (UniProt P25090); test: Agonist activity at FPR2 (unknown origin) transfected in human HL60 cells assessed as induction of Ca2+ mobilization relative to WKYMVm; format: functional, cell-based; conditions: HL-60; outline: as §1
T3 sequence (whole entry): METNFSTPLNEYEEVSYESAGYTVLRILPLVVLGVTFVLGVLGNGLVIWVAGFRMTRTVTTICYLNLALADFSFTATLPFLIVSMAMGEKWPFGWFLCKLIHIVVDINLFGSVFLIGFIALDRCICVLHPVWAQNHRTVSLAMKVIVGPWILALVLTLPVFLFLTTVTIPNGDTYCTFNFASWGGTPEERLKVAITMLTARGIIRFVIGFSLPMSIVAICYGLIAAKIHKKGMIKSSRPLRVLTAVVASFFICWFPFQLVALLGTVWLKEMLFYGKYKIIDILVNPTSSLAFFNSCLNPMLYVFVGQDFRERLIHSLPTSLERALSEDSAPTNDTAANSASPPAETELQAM

[7] = target: T4, fMet-Leu-Phe receptor (Homo sapiens, UniProt P21462); test: Agonist activity at FPR1 (unknown origin) transfected in human HL60 cells assessed as induction of Ca2+ mobilization; format: functional, cell-based, HL-60
T4 sequence (P21462 whole entry): T2 sequence (whole entry)

[8] = target: T5, N-formyl peptide receptor 2 (Homo sapiens, UniProt P25090); test: Agonist activity at FPR2 (unknown origin) transfected in human HL60 cells assessed as induction of Ca2+ mobilization; format: functional, cell-based, HL-60
T5 sequence (P25090 whole entry): T3 sequence (whole entry)

[9] = target: T6, N-formyl peptide receptor 3 (Homo sapiens) (UniProt P25089); test: Agonist activity at FPR3 (unknown origin) transfected in human HL60 cells assessed as induction of Ca2+ mobilization relative to WKYMVm; format: cell-based; conditions: HL-60; outline: as §1
T6 sequence (whole entry): T1 sequence (P25089 whole entry)

[10] = test system: Neutrophil; test: Induction of chemotaxis in human neutrophils assessed as cell migration after 60 mins by CellTitre-Glo luminescent assay; format: functional, cell-based; conditions: 1 h
Outline: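 Migration ran 60 min at 37 °C in 5% CO2. Migrated cells were counted by ATP luminescence against a neutrophil standard curve and expressed as % of spontaneous migration. EC50 comes from nonlinear regression of dose-response curves.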

[11] = target: T7, fMet-Leu-Phe receptor 1/2 (Homo sapiens, UniProt P21462+P25090); test: Agonist activity at FPR1/FPR2 in human neutrophils assessed as induction of Ca2+ mobilization; format: functional
T7 sequence (P21462 whole entry): T2 sequence (whole entry)
T7 sequence (P25090 whole entry): T3 sequence (whole entry)

| Compound | EC50 [1] [µM] | Activity [2] | Efficacy [3] [%] | EC50 [4] [µM] | Efficacy [5] [%] | Efficacy [6] [%] | EC50 [7] [µM] | EC50 [8] [µM] | Efficacy [9] [%] | EC50 [10] [µM] | EC50 [11] [µM] |
| --- | --- | --- | --- | --- | --- | --- | --- | --- | --- | --- | --- |
| COc1cccc(Cc2cc(C3CCCCC3)nn(CC(=O)Nc3ccc(Br)cc3)c2=O)c1 | > 50 | Non-toxic | 65 | > 50 | 80 |  |  |  |  |  |  |
| Cc1cc(Cc2ccsc2)c(=O)n(CC(=O)Nc2ccc(Br)cc2)n1 | > 50 | Non-toxic | 115 | > 50 | 100 | 65 |  |  |  |  |  |
| Cc1cc(Cc2ccccc2)c(=O)n(CC(=O)Nc2ccc(Br)cc2)n1 | > 50 | Non-toxic |  | > 50 | 50 | 20 | 5.5 | 11.6 |  |  |  |
| COc1cccc(C(=O)Nc2cc(C)nn(CC(=O)Nc3ccc(Br)cc3)c2=O)c1 | > 50 | Non-toxic | 110 | > 50 | 120 | 100 |  |  |  |  |  |
| COc1cccc(Cc2ccnn(CC(=O)Nc3ccc(Br)cc3)c2=O)c1 | > 50 | Non-toxic |  | 14.6 | 125 | 60 |  |  | 25 |  |  |
| Cc1cc(N)c(=O)n(CC(=O)Nc2ccc(Br)cc2)n1 | > 50 | Non-toxic |  | > 50 | 115 | 85 |  |  |  |  |  |
| COc1ccc(Nc2cc(C)nn(CC(=O)Nc3ccc(Br)cc3)c2=O)cc1 | > 50 | Non-toxic | 105 | > 50 | 100 | 110 |  |  |  |  |  |
| CCc1cc(Cc2cccc(OC)c2)c(=O)n(CC(=O)Nc2ccc(I)cc2)n1 | > 50 | Non-toxic | 90 | > 50 | 70 | 65 |  |  |  |  |  |
| COc1cccc(Cc2cc(C(C)C)nn(CC(=O)Nc3ccc(Br)cc3)c2=O)c1 | > 50 | Non-toxic | 110 | 17.4 | 135 | 90 |  |  | 30 |  |  |
| COc1cccc(C(=O)c2cc(C)nn(CC(=O)Nc3ccc(Br)cc3)c2=O)c1 | > 50 | Non-toxic | 115 | > 50 | 140 | 110 |  |  |  |  |  |
| Cc1cc(Cc2cccnc2)c(=O)n(CC(=O)Nc2ccc(Br)cc2)n1 | > 50 | Non-toxic | 120 | > 50 | 85 | 90 |  |  |  |  |  |
| Cc1cc(Cc2ccoc2)c(=O)n(CC(=O)Nc2ccc(Br)cc2)n1 | > 50 | Non-toxic | 125 | > 50 | 100 | 75 |  |  |  |  |  |
| Cc1cc(Cc2cccs2)c(=O)n(CC(=O)Nc2ccc(Br)cc2)n1 | > 50 | Non-toxic | 80 | 10.2 | 140 | 60 |  |  | 25 |  |  |
| Cc1cc(Cc2ccccc2)c(=O)n(CC(=O)Nc2ccc3c(c2)OCO3)n1 | > 50 | Non-toxic | 75 | > 50 | 55 |  | 6.9 | > 50 |  | 4.2 | 6.1 |
| COc1ccc(-c2cc(C)nn(CC(=O)Nc3ccc(Br)cc3)c2=O)cc1 | > 50 | Non-toxic | 70 | > 50 | 55 |  |  |  |  |  |  |
| Cc1cc(Cc2cccc(Cl)c2)c(=O)n(CC(=O)Nc2ccc(Br)cc2)n1 | > 50 | Non-toxic | 90 | > 50 | 100 |  |  |  |  |  |  |
| COc1cc(Cc2cc(C)nn(CC(=O)Nc3ccc(I)cc3)c2=O)cc(OC)c1 | > 50 | Non-toxic | 75 | > 50 | 80 |  |  |  |  |  |  |
| Cc1cc(Cc2cccc(F)c2)c(=O)n(CC(=O)Nc2ccc(Br)cc2)n1 | > 50 | Non-toxic | 130 | > 50 | 110 |  |  |  |  |  |  |
| COc1cccc(Cc2cc(-c3ccccc3)nn(CC(=O)Nc3ccc(Br)cc3)c2=O)c1 | > 50 | Non-toxic | 115 | > 50 | 110 | 25 |  |  |  |  |  |
| Cc1cc(Cc2ccc(C(N)=O)cc2)c(=O)n(CC(=O)Nc2ccc(Br)cc2)n1 | > 50 | Non-toxic |  | > 50 | 40 | 80 | 29.3 | 27.2 |  |  |  |
| Cc1cc(Cc2cccc(Cl)c2)c(=O)n(CC(=O)Nc2ccc(I)cc2)n1 | > 50 | Non-toxic | 90 | > 50 | 55 | 35 |  |  |  |  |  |
